Experiments:
[1] = target: T1, Neuropeptide Y receptor type 5 (Homo sapiens, UniProt Q15761); assay: Displacement of [125I]PYY from human recombinant neuropeptide Y5 receptor expressed in thymidine kinase deficient […]; type: cell-based
T1 sequence (Q15761 whole entry): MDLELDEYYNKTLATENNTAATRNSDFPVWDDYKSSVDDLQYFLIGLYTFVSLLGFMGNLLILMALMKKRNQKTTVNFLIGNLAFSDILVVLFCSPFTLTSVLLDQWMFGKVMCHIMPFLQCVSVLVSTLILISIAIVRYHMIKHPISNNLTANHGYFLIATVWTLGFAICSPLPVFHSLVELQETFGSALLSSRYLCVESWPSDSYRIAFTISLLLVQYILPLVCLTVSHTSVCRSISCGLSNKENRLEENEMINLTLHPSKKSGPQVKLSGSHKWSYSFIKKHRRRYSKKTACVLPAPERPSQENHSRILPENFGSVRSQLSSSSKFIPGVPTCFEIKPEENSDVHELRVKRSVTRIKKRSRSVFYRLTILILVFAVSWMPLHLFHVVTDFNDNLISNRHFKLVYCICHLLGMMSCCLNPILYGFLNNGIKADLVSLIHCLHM

[2] = target: T1, Neuropeptide Y receptor type 5; assay: Antagonist activity at human recombinant neuropeptide Y5 receptor expressed in CHO cells coexpressing Gqi5 assessed as inhibition of neuropeptide Y-induced increase in intracellular calcium concentration; type: functional, cell-based
In short: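 Human recombinant Y5 receptor co-expressed with Gqi5 in CHO cells. Cells stimulated with 100 nM NPY. Antagonism read as inhibition of the NPY-evoked intracellular Ca2+ rise, reported as IC50.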

Rattus norvegicus = assay: Inhibition of D-Trp34-NPY-induced food intake in po dosed Sprague-Dawley rat; type: functional, organism-based
Mus musculus [3] = assay: Toxicity in ICR mouse assessed as gross behavioral adverse effects at 150 mg/kg, po; type: organism-based; parameters: dose 150 mg/kg, route oral; conditions: in vivo
In short: (§1)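 Mice were given a single oral dose of 150 mg/kg and observed for gross behaviour. The scored signs were psychomotor activity, motor activity, muscle tone, CNS excitation, autonomic responses and reflexes. Deaths were recorded at any time after dosing. This was run as a gross-behaviour screen before the in vivo efficacy studies.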

[4] = Half life in Sprague-Dawley rat at 10 mg/kg, po; type: ADME, organism-based; parameters: dose 10 mg/kg, route oral; conditions: in vivo
In short: (§2)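 SD rats dosed orally with 10 mg/kg, as either the single enantiomer or the racemate; n = 3 animals per dose. Plasma levels of both enantiomers followed over time to build concentration–time profiles, from which PK parameters were taken.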

[5] = Tmax in Sprague-Dawley rat at 10 mg/kg, po; type: ADME, organism-based; parameters: dose 10 mg/kg, route oral; conditions: in vivo; in short: as §2
Mus musculus [6] = assay: Toxicity in ICR mouse assessed as mortality at 150 mg/kg, po; type: organism-based; parameters: dose 150 mg/kg, route oral; conditions: in vivo; in short: as §1
[7] = target: T2, Neuropeptide Y receptor type 2 (Homo sapiens, UniProt P49146); assay: Inhibition of human neuropeptide Y2 receptor
T2 sequence (P49146 whole entry): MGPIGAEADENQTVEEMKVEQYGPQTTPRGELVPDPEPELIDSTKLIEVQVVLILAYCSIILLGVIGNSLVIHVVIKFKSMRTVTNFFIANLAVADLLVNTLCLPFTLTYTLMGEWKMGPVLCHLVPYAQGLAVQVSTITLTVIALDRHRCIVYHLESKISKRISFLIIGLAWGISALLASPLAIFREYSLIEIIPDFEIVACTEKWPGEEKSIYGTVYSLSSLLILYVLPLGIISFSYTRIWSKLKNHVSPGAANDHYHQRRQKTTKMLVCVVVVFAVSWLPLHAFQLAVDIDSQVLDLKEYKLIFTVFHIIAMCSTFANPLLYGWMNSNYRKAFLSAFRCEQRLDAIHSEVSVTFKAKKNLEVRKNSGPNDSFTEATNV

[8] = Cmax in Sprague-Dawley rat at 10 mg/kg, po; type: ADME, organism-based; parameters: dose 10 mg/kg, route oral; conditions: in vivo; in short: as §2
[9] = target: T3, Neuropeptide Y receptor type 1 (Homo sapiens, UniProt P25929); assay: Inhibition of human neuropeptide Y1 receptor
T3 sequence (P25929 whole entry): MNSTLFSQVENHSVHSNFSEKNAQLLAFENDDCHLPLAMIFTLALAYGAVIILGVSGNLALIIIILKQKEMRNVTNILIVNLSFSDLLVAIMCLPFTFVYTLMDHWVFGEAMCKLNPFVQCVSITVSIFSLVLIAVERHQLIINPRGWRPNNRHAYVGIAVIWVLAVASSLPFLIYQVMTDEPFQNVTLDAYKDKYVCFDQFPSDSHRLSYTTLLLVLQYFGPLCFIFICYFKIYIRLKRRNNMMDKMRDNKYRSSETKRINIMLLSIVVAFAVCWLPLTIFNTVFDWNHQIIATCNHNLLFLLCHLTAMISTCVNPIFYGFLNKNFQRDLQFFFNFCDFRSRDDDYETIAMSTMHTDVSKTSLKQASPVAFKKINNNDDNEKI

[10] = target: Neuropeptide Y receptor type 4 (Homo sapiens, UniProt P50391); assay: Inhibition of human neuropeptide Y4 receptor
[11] = Ratio of drug level in brain to plasma in Sprague-Dawley rat at 10 mg/kg, po; type: ADME, organism-based; parameters: dose 10 mg/kg, route oral
[12] = Fraction unbound in Sprague-Dawley rat plasma at 10 mg/kg, po; type: ADME, organism-based; parameters: dose 10 mg/kg, route oral

Chain of Neuropeptide Y receptor type 4 (P50391 whole entry): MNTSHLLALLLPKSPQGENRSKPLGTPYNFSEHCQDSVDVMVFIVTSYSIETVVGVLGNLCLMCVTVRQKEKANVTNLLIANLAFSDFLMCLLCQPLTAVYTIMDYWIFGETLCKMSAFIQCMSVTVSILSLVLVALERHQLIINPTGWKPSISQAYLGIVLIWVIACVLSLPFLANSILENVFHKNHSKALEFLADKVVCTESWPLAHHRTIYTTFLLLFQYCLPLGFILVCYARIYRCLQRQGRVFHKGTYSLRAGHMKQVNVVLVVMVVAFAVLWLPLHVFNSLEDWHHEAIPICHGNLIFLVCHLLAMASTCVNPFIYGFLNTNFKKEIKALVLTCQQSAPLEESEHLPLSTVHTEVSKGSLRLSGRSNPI

| SMILES | Ki [1] [nM] | IC50 [2] [nM] | further results |
| --- | --- | --- | --- |
| COc1cccc2c1C(C1=C(O)CC(C)(C)CC1=O)C1=C(CC(C)(C)CC1=O)O2 (configuration not stated) | > 1000 | – | – |
| CC1(C)CC(=O)C(C2C3=C(CC(C)(C)CC3=O)Oc3cc(Cl)ccc32)=C(O)C1 (configuration not stated) | 34 | 82 | – |
| O=C1CC2(CCCCC2)CC(O)=C1C1C2=C(CC3(CCCCC3)CC2=O)Oc2ccccc21 (configuration not stated) | 24 | 109 | – |
| CC1(C)CC(=O)C(C2C3=C(CC(C)(C)CC3=O)Oc3ccccc32)=C(O)C1 (racemic) | 33 | 61 | Activity (Rattus norvegicus): Dose-dependent effect; Activity (Mus musculus [3]): Non-toxic; half-life [4]: 5.2 h; Tmax [5]: 1 h; Activity (Mus musculus [6]): Non-toxic; IC50 [7]: > 10000 nM; Cmax [8]: 2400 nM; IC50 [9]: > 10000 nM; IC50 [10]: > 10000 nM |
| CC1(C)CC(=O)C(C2C3=C(CC(C)(C)CC3=O)Oc3c(Cl)cccc32)=C(O)C1 (configuration not stated) | 71 | – | – |
| CCc1ccc2c(c1)OC1=C(C(=O)CC(C)(C)C1)C2C1=C(O)CC(C)(C)CC1=O (configuration not stated) | 41 | – | – |
| Cc1ccc2c(c1)OC1=C(C(=O)CC(C)(C)C1)C2C1=C(O)CC(C)(C)CC1=O (configuration not stated) | 36 | 111 | – |
| CCOc1ccc2c(c1)OC1=C(C(=O)CC(C)(C)C1)C2C1=C(O)CC(C)(C)CC1=O (configuration not stated) | 833 | – | – |
| CC1(C)CC(=O)C(C2C3=C(CC(C)(C)CC3=O)Oc3ccc(F)cc32)=C(O)C1 (configuration not stated) | 81 | – | – |
| COc1ccc2c(c1)C(C1=C(O)CC(C)(C)CC1=O)C1=C(CC(C)(C)CC1=O)O2 (configuration not stated) | 590 | – | – |
| CC1CC(=O)C(C2C3=C(CC(C)CC3=O)Oc3ccccc32)=C(O)C1 (configuration not stated) | 193 | – | – |
| O=C1CC2(CCCC2)CC(O)=C1C1C2=C(CC3(CCCC3)CC2=O)Oc2ccccc21 (configuration not stated) | 17 | 58 | – |
| O=C1CCCC(O)=C1C1C2=C(CCCC2=O)Oc2ccccc21 (configuration not stated) | > 1000 | – | – |
| CC1(C)CC(=O)C([C@H]2C3=C(CC(C)(C)CC3=O)Oc3ccccc32)=C(O)C1 | 14 | 34 | Activity (Rattus norvegicus): Dose-dependent effect; half-life [4]: 2.7 h; Kp [11]: 0.34; Tmax [5]: 0.5 h; Cmax [8]: 2500 nM; fraction unbound [12]: 0.27 |
| CC1(C)CC(=O)C(C2C3=C(CC(C)(C)CC3=O)Oc3cc(Br)ccc32)=C(O)C1 (configuration not stated) | 36 | 81 | – |
| CC1(C)CC(=O)C(C2C3=C(CC(C)(C)CC3=O)Oc3ccc(Cl)cc32)=C(O)C1 (configuration not stated) | 197 | – | – |
| CCC1(CC)CC(=O)C(C2C3=C(CC(CC)(CC)CC3=O)Oc3ccccc32)=C(O)C1 (configuration not stated) | 20 | 90 | – |
| CC1(C)CC(=O)C([C@@H]2C3=C(CC(C)(C)CC3=O)Oc3ccccc32)=C(O)C1 | > 1000 | 343 | Kp [11]: 0.1; fraction unbound [12]: 0.1 |
| CC1(C)CC(=O)C(C2C3=C(CC(C)(C)CC3=O)Oc3c(F)cccc32)=C(O)C1 (configuration not stated) | 34 | 73 | – |
| COc1ccc2c(c1)OC1=C(C(=O)CC(C)(C)C1)C2C1=C(O)CC(C)(C)CC1=O (configuration not stated) | 93 | – | – |
| COc1cccc2c1OC1=C(C(=O)CC(C)(C)C1)C2C1=C(O)CC(C)(C)CC1=O (configuration not stated) | 2170 | – | – |
| CC1(C)CC(=O)C(C2C3=C(CC(C)(C)CC3=O)Oc3cc(F)ccc32)=C(O)C1 (configuration not stated) | 29 | 63 | – |
| O=C1CC2(CCC2)CC(O)=C1C1C2=C(CC3(CCC3)CC2=O)Oc2ccccc21 (configuration not stated) | 14 | 45 | – |
